Assay outcomes deposited in PubChem BioAssay by several laboratories.
Rows were chosen to be rich in hits. Some 0.86% of all compounds tested hit in one or more screens of this group.
TNAP act hi DEA = TNAP (human) activation, high acceptor; activation factor at 20 µM; 200,000 tested, under 10 active; purified TNAP, CDP-star luminescence, 1 M DEA, 30 min; active compounds read high; 0 = EDTA background, 1 = DMSO-only activity; P05186;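 active means activation factor at least 2 at 20 µM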
Target sequence (P05186 whole entry, looked up): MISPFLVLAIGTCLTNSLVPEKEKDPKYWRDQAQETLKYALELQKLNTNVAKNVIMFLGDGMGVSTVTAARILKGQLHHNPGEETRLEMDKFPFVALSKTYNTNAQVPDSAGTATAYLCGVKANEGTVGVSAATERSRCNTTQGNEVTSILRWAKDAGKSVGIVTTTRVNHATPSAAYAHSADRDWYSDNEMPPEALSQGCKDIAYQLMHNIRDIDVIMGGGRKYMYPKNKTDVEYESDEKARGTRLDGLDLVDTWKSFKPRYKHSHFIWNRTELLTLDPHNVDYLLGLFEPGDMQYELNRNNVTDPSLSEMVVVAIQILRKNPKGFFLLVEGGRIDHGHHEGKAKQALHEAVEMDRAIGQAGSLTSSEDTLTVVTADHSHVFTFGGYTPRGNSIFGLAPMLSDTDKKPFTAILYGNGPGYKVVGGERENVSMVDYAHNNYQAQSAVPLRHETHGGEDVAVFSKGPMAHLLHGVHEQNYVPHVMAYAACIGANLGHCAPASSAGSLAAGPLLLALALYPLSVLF
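Assay system: human TNAP; Input: enzyme diluted 1/800 final; Reagent: CDP-star luminogenic substrate at 100 µM final; Timing: 30 min, room temperature; Signal: luminescence; Evaluation: TNAP activation factor scaled between EDTA and DMSO control wells.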
TNAP inh noacc = TNAP (human) inhibition, acceptor-free conditions. 200,000 tested, 0.26% active. P05186. AID 1012. purified TNAP, CDP-star luminescence, 30 min. inhibition, % at 20 µM;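 active means tissue-nonspecific alkaline phosphatase inhibition above about 50% at 20 µM in the single-dose screen, limit read from the data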;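 further: 0% = DMSO negative control and 100% = EDTA positive control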
p97 inhibitor = blocks human p97 ATPase activity | recombinant p97 ATPase, Kinase-Glo ATP luminescence, 3 h | inhibition, % at 8 µM | AID 1481 | 220,000 tested, 0.42% active; in the data active means inhibition above about 15%;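 further: 0% = DMSO vehicle and 100% = wells lacking enzyme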
DTT redox prof = compounds producing H2O2 with reducing agent – biochemical, NIH compound library profiling, artefact control for MLSCN library redox annotation, primary screen | DTT-dependent redox cycling H2O2, phenol red/HRP absorbance; 100% = 100 µM peroxide control, 0% = buffer | activation, % at 10 µM | 200,000 tested, 0.03% active | AID 878;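 active means activation of at least 50% relative to the plate's high and low controls in the primary single-dose screen; inactive means activation below 50%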;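 further: compound incubated with DTT at 0.8 mM final as the reducing agent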
PERK inh = human PERK inhibition, primary cell-based screen. 220,000 tested, 0.17% active. inhibition, % at 5.6 µM. Q9NZJ5. CHO PERK-DD fusion, SEAP luminescence translation reporter;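 active means inhibition above the mean inhibition of all tested compounds plus 3 SD, set separately per screening campaign, cut at about 2.9% in these data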;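 further: PERK kinase domain activated by AP20187 dimerizer at 100 nM; 0% = DMSO with dimerizer and 100% = rapamycin at 8.4 µM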
TNAP inh hi DEA = TNAP (human) inhibition, high acceptor | inhibition, % at 20 µM | 200,000 tested, 0.03% active | purified TNAP, CDP-star luminescence, 1 M DEA | P05186 | AID 1135;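 active means over 50% inhibition of tissue-nonspecific alkaline phosphatase at 20 µM in the single-dose screen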;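 further: plate controls were DMSO wells for no effect and EDTA-quenched wells as full inhibition for full effect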
* marks the source's active call; other numbers are inactive results.

For CCOC(=O)NC(Nc1ccc(C)cn1)(C(F)(F)F)C(F)(F)F the results were TNAP act hi DEA 1, TNAP inh noacc -15.7, p97 inhibitor 3.9, DTT redox prof 1.4, PERK inh 0.3 and TNAP inh hi DEA 1.7.
For CC(C)CSc1n[nH]c(N)n1 the results were TNAP act hi DEA 1, TNAP inh noacc 50.0*, p97 inhibitor 0.3, DTT redox prof 1.1, PERK inh 0.6 and TNAP inh hi DEA -0.9.
Screening CCC(C)(C)NC(=O)C(c1cccn1C)N(Cc1ccc(OC)cc1)C(=O)Cn1nnc2ccccc21 (stereo not given) returned TNAP act hi DEA 1, TNAP inh noacc -10.2, p97 inhibitor -6.0, DTT redox prof -0.7, PERK inh -1.1 and TNAP inh hi DEA -1.9.
CC(=O)c1nnn(-c2ccc([N+](=O)[O-])cc2)c1C was read as TNAP act hi DEA 1.1, TNAP inh noacc -15.3, p97 inhibitor 6.7, DTT redox prof 0.2, PERK inh 0.9 and TNAP inh hi DEA -9.0.
For Cc1c(Br)c([N+](=O)[O-])nn1CC(=O)Nc1ccc(C(N)=O)cc1 the results were TNAP act hi DEA 1, TNAP inh noacc -0.1, p97 inhibitor -4.0, DTT redox prof -2.1, PERK inh -0.2 and TNAP inh hi DEA -0.6.
Screening Cc1ccc(S(=O)(=O)N(C)C)cc1NC(=O)c1cc(C(C)(C)C)nn1Cc1ccccc1 returned p97 inhibitor -6.8 and PERK inh -1.2.
Screening Cc1ccc(NC(=O)c2ccccc2NS(=O)(=O)c2ccc(F)cc2)cc1S(=O)(=O)N1CCCCC1 returned TNAP act hi DEA 1, TNAP inh noacc -5.4, p97 inhibitor 2.9, DTT redox prof -0.4, PERK inh 0.4 and TNAP inh hi DEA -1.1.
Screening COC(=O)c1cc(-c2ccc(Cl)cc2Cl)n[nH]1 returned TNAP act hi DEA 1, TNAP inh noacc 81.4*, p97 inhibitor -4.3, DTT redox prof -1.4, PERK inh -0.3 and TNAP inh hi DEA 2.5.
CC(=O)c1ccc(N/N=C2/CCCNC2=O)cc1 was read as p97 inhibitor -3.5 and PERK inh 4.0*.
Screening COc1cc(OC)c(OC)cc1/C=N/Nc1nc2ccccc2[nH]1 returned p97 inhibitor 6.3 and PERK inh -0.2.
CCn1ccnc1CN(C)Cc1cn[nH]c1-c1ccc(F)cc1F was read as TNAP act hi DEA 1, TNAP inh noacc 85.4*, p97 inhibitor 0.0, DTT redox prof -0.1, PERK inh 0.1 and TNAP inh hi DEA -2.7.
Screening O=C(CCCN1CC=C(n2c(=O)[nH]c3ccccc32)CC1)c1ccc(F)cc1 returned TNAP act hi DEA 0.9, TNAP inh noacc 62.8*, p97 inhibitor 3.0, DTT redox prof 0.3, PERK inh -1.4 and TNAP inh hi DEA 6.6.
CCOC(=O)c1c(C)n(OCc2ccccc2)c2ccc3nonc3c12 was read as TNAP act hi DEA 1, TNAP inh noacc -8.9, p97 inhibitor 1.3, DTT redox prof -2.0, PERK inh 0.0 and TNAP inh hi DEA 1.0.
For CCn1c(=O)c2cc(C(=O)Nc3ccccc3OC)sc2c2ccccc21 the results were p97 inhibitor 6.5 and PERK inh -0.3.
`Cc1ccc(-c2cc(C(=O)OC3CCOC3=O)c3ccccc3n2)c(C)c1` (stereo not given) gave TNAP act hi DEA 1, TNAP inh noacc -8.4, p97 inhibitor -0.4, DTT redox prof -0.1, PERK inh 2.9* and TNAP inh hi DEA -4.9.
For Cc1ccc(S(=O)(=O)NCCCN(C)C)cc1 the results were TNAP act hi DEA 1, TNAP inh noacc -13.3, p97 inhibitor 0.7, DTT redox prof -0.7, PERK inh 3.2* and TNAP inh hi DEA -4.9.
`CC(C)(C)NC(=O)c1cc(-c2ccccc2)n[nH]1` gave TNAP act hi DEA 1, TNAP inh noacc 92.4*, p97 inhibitor -2.6, DTT redox prof 2.5, PERK inh 0.6 and TNAP inh hi DEA 0.2.
Screening CC(C)/C=C/C(=O)N1CCC(N2CCC(C(=O)N3CCOCC3)CC2)CC1 returned TNAP act hi DEA 1, TNAP inh noacc -13.5, p97 inhibitor -2.5, DTT redox prof -1.2, PERK inh 0.5 and TNAP inh hi DEA -4.7.
Screening CC(C)Cc1cc(C(=O)N2CCC(N3CCC(C(=O)N4CCOCC4)CC3)CC2)n[nH]1 returned TNAP act hi DEA 1, TNAP inh noacc 87.9*, p97 inhibitor -3.3, DTT redox prof -0.5, PERK inh 0.2 and TNAP inh hi DEA -2.6.
Screening Cc1cccc(-c2c3c(=O)n(C)c(=O)n(C)c3cn2CC2CCCO2)c1 (stereo not given) returned TNAP act hi DEA 1.1, TNAP inh noacc -5.8, p97 inhibitor -3.1, DTT redox prof 0.5, PERK inh 0.4 and TNAP inh hi DEA -5.1.
